The values that follow come from PMC5006629 (Chemical & pharmaceutical bulletin, 2013).

Read-outs that look alike come from different tables or passages of the source.

In general, IC50 refers to the concentration that gives 50% inhibition. As usually defined, the inhibition is the change of the read-out against control, counted positive when it falls.

The target of assay [1] is PDE3B (Homo sapiens, UniProt Q13370). In kind it is biochemical.
In assay [2] the test system is human HT-29 colon tumor cell line. Put plainly: HT-29 tumor cell growth inhibition. In kind it is cell-based. An outline of the steps: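 Human HT-29 colon tumour cells. Two-stage screen: test compounds first tested at one concentration in triplicate for % growth inhibition.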
[3] abbreviates: PDE3 inhibition IC50, cGMP, substrate cGMP.
Setting [4] is: read-out: % PDE3 inhibition at 50 μM, cAMP, substrate cAMP, 50 μM.
The mark [5] stands for this setting: read-out: % PDE3 inhibition at 50 μM, cGMP, substrate cGMP, 50 μM.
Where [6] appears, read: Homo sapiens, HT-29, read-out: HT-29 growth inhibition: IC50.
The mark [7] stands for this setting: PDE3 inhibition IC50, cAMP, substrate cAMP.

Sequence of PDE3B (Q13370 whole entry): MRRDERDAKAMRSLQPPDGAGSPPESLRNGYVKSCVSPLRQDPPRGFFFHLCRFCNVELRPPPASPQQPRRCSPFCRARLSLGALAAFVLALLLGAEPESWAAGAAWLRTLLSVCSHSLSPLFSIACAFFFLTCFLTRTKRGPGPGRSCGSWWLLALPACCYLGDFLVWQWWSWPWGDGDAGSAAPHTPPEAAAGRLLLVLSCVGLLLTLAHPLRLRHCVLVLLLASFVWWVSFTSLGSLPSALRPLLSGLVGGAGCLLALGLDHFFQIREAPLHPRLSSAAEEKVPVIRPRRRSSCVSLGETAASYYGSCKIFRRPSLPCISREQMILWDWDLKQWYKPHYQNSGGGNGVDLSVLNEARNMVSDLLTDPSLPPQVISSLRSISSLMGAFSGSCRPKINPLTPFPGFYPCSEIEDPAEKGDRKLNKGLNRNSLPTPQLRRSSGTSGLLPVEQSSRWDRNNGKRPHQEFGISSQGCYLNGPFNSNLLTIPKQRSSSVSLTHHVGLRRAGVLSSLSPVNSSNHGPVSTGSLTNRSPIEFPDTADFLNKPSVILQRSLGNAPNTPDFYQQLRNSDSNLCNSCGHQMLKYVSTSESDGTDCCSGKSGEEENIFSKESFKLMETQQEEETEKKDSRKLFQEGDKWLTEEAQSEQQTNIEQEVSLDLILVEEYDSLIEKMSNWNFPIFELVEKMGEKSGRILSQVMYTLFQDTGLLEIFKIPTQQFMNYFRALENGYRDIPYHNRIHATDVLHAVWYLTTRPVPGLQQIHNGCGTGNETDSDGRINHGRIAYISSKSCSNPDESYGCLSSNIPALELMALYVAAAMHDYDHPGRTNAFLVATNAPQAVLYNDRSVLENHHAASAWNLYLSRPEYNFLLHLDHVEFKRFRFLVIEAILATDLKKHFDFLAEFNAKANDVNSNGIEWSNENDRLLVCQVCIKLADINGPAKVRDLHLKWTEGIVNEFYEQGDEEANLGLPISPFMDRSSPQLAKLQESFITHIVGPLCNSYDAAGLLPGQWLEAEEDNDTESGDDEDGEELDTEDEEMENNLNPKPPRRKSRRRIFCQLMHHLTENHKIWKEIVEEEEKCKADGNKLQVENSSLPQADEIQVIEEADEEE

As for “6-(2-Bromophenyl)-4-(2-ethoxyphenyl)-2-oxo-1,2-dihydropyridine-3-carbonitrile [Compound 4]”, the “% PDE3 inhibition at 50 μM, cAMP” value in assay [1] (substrate cAMP, 50 μM) was determined as 70%. Moreover, in assay [1] (substrate cGMP, 50 μM), the “% PDE3 inhibition at 50 μM, cGMP” value is 72%. Besides, in assay [2] (HT-29 colorectal cancer cell line, 50 μM, triplicate), the “HT-29 growth inhibition: % Growth inhibition at 50 μM” value came to 68%. Further, in assay [2] (read-out: HT-29 growth inhibition: IC50, HT-29 colorectal cancer cell line, 10 concentrations), the IC50 turned out to be 15.5 µM.
Turning to `CCOc1ccccc1-c1cc(-c2cccc(Br)c2)nc2ncnc(N)c12` [Compound 6, 7-(3-Bromophenyl)-5-(2-ethoxyphenyl)pyrido[2,3-d]pyrimidin-4-amine], the IC50 in assay [1] (setting [3]) is 10.9 µM; in assay [2] (setting [6]), 18.3 µM. Besides, the inhibition at 50 µM in assay [1] (setting [4]) was determined as 48%; in assay [1] (setting [5]), 85%. In assay [1] (substrate cAMP), the “PDE3 inhibition with cAMP as substrate (in words)” value is recorded as “did not inhibit PDE3”.
With `COc1ccccc1-c1cc(-c2cccc(Br)c2)nc2nc[nH]c(=O)c12` [Compound 7, 7-(3-Bromophenyl)-5-(2-methoxyphenyl)pyrido[2,3-d]pyrimidin-4(3H)-one], the figures for the IC50 in assay [1] (setting [7]), in assay [1] (setting [3]) and in assay [2] (setting [6]) were 24.2 µM, 10.8 µM and 1.34 µM, respectively. For the same compound, the figures for the inhibition at 50 µM in assay [1] (setting [4]) and in assay [1] (setting [5]) were 62% and 78.6%, respectively.
The matching figures for `COc1ccccc1-c1cc(-c2ccc(-c3ccc(Br)cc3)cc2)nc(N)c1C#N` [Compound 3, 2-Amino-6-(4′-bromobiphenyl-4-yl)-4-(2-methoxyphenyl)nicotinonitrile]: 35.6 µM, 13.4 µM, 32 µM, 55% and 85%.
The matching figures for `N#Cc1c(-c2ccccc2Cl)cc(-c2ccccc2Br)[nH]c1=O` [Compound 5, 6-(2-Bromophenyl)-4-(2-chlorophenyl)-2-oxo-1,2-dihydropyridine-3-carbonitrile]: 6.2 µM, 10.5 µM, 10.4 µM, 77% and 75%.
Turning to `Cc1[nH]c(=O)c(C#N)cc1-c1ccncc1` [Milrinone, reference compound], the inhibition at 50 µM in assay [1] (setting [4]) came to 77%; in assay [1] (setting [5]), 95%. Besides, the “induction of apoptosis to the HT-29 cell line (in words)” value in assay [2] (HT-29 cell line, positive control) is “inactivity”. For the same compound, the IC50 in assay [2] (setting [6]) was above 50 µM.
Take `CCOc1ccccc1-c1cc(-c2cccc(Br)c2)nc(N)c1C#N` [Compound 2, 2-Amino-6-(3-bromophenyl)-4-(2-ethoxyphenyl)nicotinonitrile]: in assay [1] (setting [5]), the inhibition at 50 µM is at most 50%. In assay [2] (setting [6]), the IC50 is 43 µM.
`COc1ccccc1-c1cc(-c2cccc(Br)c2)nc(N)c1C#N` [Compound 1, 2-Amino-6-(3-bromophenyl)-4-(2-methoxyphenyl)nicotinonitrile]: it took 4 µM to reach half-maximal inhibition in assay [1] (setting [3]) (IC50). Moreover, the inhibition at 50 µM was at most 50% in assay [1] (setting [4]) and 105% in assay [1] (setting [5]).
